We go through two molecules from ChEMBL document CHEMBL4680134, “Structural optimization of natural product nordihydroguaretic acid to discover novel analogues as AcrB inhibitors” (Eur J Med Chem, 2020).

Series [1] addresses T1, Multidrug efflux pump subunit AcrB (Escherichia coli (strain K12)) (UniProt P31224).
T1 sequence (whole entry): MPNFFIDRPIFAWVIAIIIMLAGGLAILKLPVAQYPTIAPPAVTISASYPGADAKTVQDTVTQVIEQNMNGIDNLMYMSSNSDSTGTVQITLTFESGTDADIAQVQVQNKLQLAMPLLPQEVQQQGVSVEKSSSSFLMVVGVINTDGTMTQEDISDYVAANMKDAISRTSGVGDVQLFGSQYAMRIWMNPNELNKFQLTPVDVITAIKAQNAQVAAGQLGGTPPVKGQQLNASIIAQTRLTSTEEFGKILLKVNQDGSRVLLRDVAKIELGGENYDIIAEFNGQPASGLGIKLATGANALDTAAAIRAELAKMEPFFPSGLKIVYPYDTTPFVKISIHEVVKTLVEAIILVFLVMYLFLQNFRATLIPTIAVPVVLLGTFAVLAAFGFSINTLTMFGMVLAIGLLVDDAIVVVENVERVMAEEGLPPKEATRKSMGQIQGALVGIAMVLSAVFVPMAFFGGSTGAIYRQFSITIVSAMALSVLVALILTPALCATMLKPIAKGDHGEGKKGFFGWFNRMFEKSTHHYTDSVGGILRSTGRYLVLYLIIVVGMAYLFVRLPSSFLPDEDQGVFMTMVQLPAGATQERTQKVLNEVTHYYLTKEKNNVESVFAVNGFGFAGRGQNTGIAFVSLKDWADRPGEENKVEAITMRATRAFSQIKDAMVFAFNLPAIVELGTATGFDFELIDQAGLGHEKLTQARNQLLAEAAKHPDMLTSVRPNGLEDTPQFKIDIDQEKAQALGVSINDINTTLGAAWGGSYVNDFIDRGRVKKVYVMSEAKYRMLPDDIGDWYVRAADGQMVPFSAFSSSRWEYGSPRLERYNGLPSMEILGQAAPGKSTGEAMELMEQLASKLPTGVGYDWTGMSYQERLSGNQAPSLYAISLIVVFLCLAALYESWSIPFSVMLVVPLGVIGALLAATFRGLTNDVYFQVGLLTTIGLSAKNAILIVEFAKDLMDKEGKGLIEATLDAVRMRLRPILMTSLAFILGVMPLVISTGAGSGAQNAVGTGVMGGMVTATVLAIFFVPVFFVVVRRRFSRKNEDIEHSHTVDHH
The experiment in a line: Inhibition of AcrB in Escherichia coli BW25113 assessed as potentiation of erythromycin induced antibacterial activity by measuring erythromycin MIC at 32 ug/ml measured after 18 hrs by checkerboard titration method (reference value: 64 ug/ml). Particulars: dose 32.0 µg/ml.

In series [2] the target is T1, Multidrug efflux pump subunit AcrB (Escherichia coli (strain K12)). As to the kind of experiment: Inhibition of AcrB in Escherichia coli BW25113 assessed as potentiation of tetraphenylphosphonium induced antibacterial activity by measuring tetraphenylphosphonium MIC at 32 ug/ml measured after 18 hrs by checkerboard titration method (reference value: 1024 ug/ml). Particulars: dose 32.0 µg/ml.

The target is the same in series [3]. The experiment in a line: Inhibition of AcrB in Escherichia coli BW25113 assessed as potentiation of levofloxacin induced antibacterial activity by measuring levofloxacin MIC at 128 ug/ml measured after 18 hrs by checkerboard titration method (reference value: 0.06 ug/ml). Particulars: dose 128.0 µg/ml.
Series [4] shares this target. As to the kind of experiment: Inhibition of AcrB in Escherichia coli BW25113 assessed as potentiation of rifampicin induced antibacterial activity by measuring rifampicin MIC at 128 ug/ml measured after 18 hrs by checkerboard titration method (reference value: 16 ug/ml). Particulars: dose 128.0 µg/ml.
Series [5] has the same target. As to the kind of experiment: Inhibition of AcrB in Escherichia coli BW25113 assessed as potentiation of tetraphenylphosphonium induced antibacterial activity by measuring tetraphenylphosphonium MIC at 64 ug/ml measured after 18 hrs by checkerboard titration method (reference value: 1024 ug/ml). Particulars: dose 64.0 µg/ml.
Series [6] can be described thus: Growth inhibition of Escherichia coli harboring AcrB deletion mutant at 64 ug/ml after 18 hrs by broth microdilution assay. Particulars: dose 64 µg/ml. In outline:
(§1)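 MIC determined by 96-well broth microdilution in E. coli BW25113 expressing AcrB ((+)AcrB) and an isogenic acrB-deleted strain ((-)AcrB). Used to set the compound concentrations for synergy testing that produce no direct antibacterial effect.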
(In broth dilution the organism is exposed to a series of concentrations in liquid medium.)

For series [7], the target named is T1, Multidrug efflux pump subunit AcrB (Escherichia coli (strain K12)). As to the kind of experiment: Inhibition of AcrB in Escherichia coli BW25113 assessed as potentiation of rifampicin induced antibacterial activity by measuring rifampicin MIC at 32 ug/ml measured after 18 hrs by checkerboard titration method (reference value: 16 ug/ml). Particulars: dose 32.0 µg/ml.

Series [8] shares this target. The experiment in a line: Inhibition of AcrB in Escherichia coli BW25113 assessed as potentiation of chloramphenicol induced antibacterial activity by measuring chloramphenicol MIC at 16 ug/ml measured after 18 hrs by checkerboard titration method (reference value: 8 ug/ml). The conditions noted are these: dose 16.0 µg/ml.
Series [9] shares this target. The experiment in a line: Inhibition of AcrB in Escherichia coli BW25113 assessed as potentiation of chloramphenicol induced antibacterial activity by measuring chloramphenicol MIC at 128 ug/ml measured after 18 hrs by checkerboard titration method (reference value: 8 ug/ml). The conditions noted are these: dose 128.0 µg/ml.
In a further series the test system is Cell membrane. As to the kind of experiment: Induction of outer membrane permeabilization in wild type Escherichia coli BW25113 assessed as increase in nitrocefin hydrolysis at 128 ug/ml by spectrophotometry analysis. The conditions noted are these: dose 128 µg/ml. In outline: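 Outer-membrane permeability: intact E. coli treated with 10 µM CCCP to block nitrocefin efflux, then exposed to compound. Nitrocefin hydrolysis by periplasmic β-lactamase followed as increasing absorbance at 490 nm over time. Polymyxin B as permeabilizer control, untreated cells as baseline. Duplicate experiments on different days.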

Series [10] has as its target T1, Multidrug efflux pump subunit AcrB (Escherichia coli (strain K12)). As to the kind of experiment: Inhibition of AcrB in Escherichia coli BW25113 assessed as potentiation of chloramphenicol induced antibacterial activity by measuring chloramphenicol MIC at 64 ug/ml measured after 18 hrs by checkerboard titration method (reference value: 8 ug/ml). The conditions noted are these: dose 64.0 µg/ml.

Series [11] shares this target. As to the kind of experiment: Inhibition of AcrB in Escherichia coli BW25113 assessed as potentiation of chloramphenicol induced antibacterial activity by measuring chloramphenicol MIC at 32 ug/ml measured after 18 hrs by checkerboard titration method (reference value: 8 ug/ml). Particulars: dose 32.0 µg/ml.
For series [12] the target is unchanged. The experiment in a line: Inhibition of AcrB in Escherichia coli BW25113 assessed as potentiation of rifampicin induced antibacterial activity by measuring rifampicin MIC at 16 ug/ml measured after 18 hrs by checkerboard titration method (reference value: 16 ug/ml). Particulars: dose 16.0 µg/ml.
Series [13] in a line: Growth inhibition of Escherichia coli BW25113 expressing AcrB at 512 ug/ml after 18 hrs by broth microdilution assay. Particulars: dose 512 µg/ml. Summed up: as §1
In series [14] the target is T1, Multidrug efflux pump subunit AcrB (Escherichia coli (strain K12)). As to the kind of experiment: Inhibition of AcrB in Escherichia coli BW25113 assessed as potentiation of tetraphenylphosphonium induced antibacterial activity by measuring tetraphenylphosphonium MIC at 16 ug/ml measured after 18 hrs by checkerboard titration method (reference value: 1024 ug/ml). The conditions noted are these: dose 16.0 µg/ml.

Series [15] shares this target. As to the kind of experiment: Inhibition of AcrB in Escherichia coli BW25113 assessed as potentiation of levofloxacin induced antibacterial activity by measuring levofloxacin MIC at 16 ug/ml measured after 18 hrs by checkerboard titration method (reference value: 0.06 ug/ml). Particulars: dose 16.0 µg/ml.

SMILES strings stand for the structures.

As for `Oc1ccc(CCCCc2ccc(Cl)cc2)cc1O`, the MIC came to 64 µg/mL in [1]; 1020 µg/mL in [2]; 0.06 µg/mL in [3]; 16 µg/mL in series [4]; 512 µg/mL in series [5]; 16 µg/mL in series [7]. The MIC turned out to be 16 µg/mL in [8]; 16 µg/mL in series [9]; 16 µg/mL in [10]; 16 µg/mL in [11]; 16 µg/mL in [12]; 1020 µg/mL in series [14]. Besides, the MIC in [15] was 0.06 µg/mL. The “growth inhibition (GI)” value in series [6] and in series [13] was “Non-Toxic” throughout. The Activity entry in the series on Cell membrane is listed as “Toxic”.
On to `Oc1ccc(CCCCc2cc3cccc4ccc5cccc2c5c43)cc1O`, for which the MIC in series [1] worked out at 64 µg/mL; in series [2], 512 µg/mL; in series [3], 0.06 µg/mL; in series [4] it was 16 µg/mL; in [5], 512 µg/mL; in [7], 16 µg/mL. Moreover, the MIC in series [8] worked out at 8 µg/mL; in series [9], 4 µg/mL; in [10] it was 8 µg/mL; in series [11], 8 µg/mL; in series [12], 16 µg/mL; in [14], 512 µg/mL. In series [15], the MIC stood at 0.06 µg/mL. Moreover, the “growth inhibition (GI)” value in [6] and in series [13] was “Non-Toxic” in each case. The Activity entry with Cell membrane is “Non-Toxic”.
